Assays:
Human gammaherpesvirus 4 [1] = experiment: Inhibition of EBV replication in Daudi cells by VCA ELISA; type: functional, organism-based; settings: human gammaherpesvirus 4, Daudi
Procedure, shortened: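 Viral capsid antigen (VCA) ELISA in Daudi cells; EC50 from capsid antigen signal. Cytotoxicity measured in CEM cells.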

[2] = Cytotoxicity against Daudi cells; type: cell-based; settings: human
Human gammaherpesvirus 4 [3] = experiment: Inhibition of EBV replication in H1 cells by DNA hybridization assay; type: functional, organism-based; settings: human gammaherpesvirus 4, H1
Procedure, shortened: (§1)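 EBV DNA hybridization assay in Daudi or H-1 cells; EC50 derived from viral DNA signal. Cytotoxicity for these EBV assays measured in CEM cells.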

CCRF-CEM = experiment: Cytotoxicity against CEM cells; type: functional; settings: Homo sapiens
Human alphaherpesvirus 3 = experiment: Inhibition of VZV replication in HFF cells by CPE assay; type: functional, organism-based; settings: Human alphaherpesvirus 3, HFF
[4] = test system: Human immunodeficiency virus 1; experiment: Inhibition of HIV1 LAI replication in MT2 by CPE assay; type: functional, organism-based; settings: Human immunodeficiency virus 1, LAI
Procedure, shortened: (§2)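 HIV-1 LAI, 100 TCID50, used to infect MT-2 (2 × 10^3) or MT-4 (3 × 10^4) cells, which are then cultured with test analogue. EC50 read by MTT assay on day 7 (MT-2) or day 5 (MT-4). Assays run in duplicate.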

[5] = Cytotoxicity against MT2 cells; type: cell-based; settings: human
Procedure, shortened: (§3)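 Uninfected MT-2 (2 × 10^3 cells) or MT-4 (3 × 10^4 cells) cultured with analogues. Viability read by MTT assay after day 7 (MT-2) or day 5 (MT-4). Run in duplicate.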

Hepatitis B virus = experiment: Inhibition of HBV replication in 2.2.15 cells by DNA hybridization assay; type: functional, organism-based; settings: HepG2 2.2.15
Procedure, shortened: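 HBV in 2.2.15 cells; viral DNA quantified by DNA hybridization to give EC50.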

[6] = Cytotoxicity against Vero cells; type: cell-based; settings: chlorocebus sabaeus
[7] = Cytotoxicity against HFF cells; type: cell-based; settings: human
Human betaherpesvirus 5 [8] = experiment: Inhibition of HCMV Towne replication in HFF cells by plaque reduction assay; type: functional, organism-based; settings: Human betaherpesvirus 5, Towne
Procedure, shortened: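 Plaque reduction assay in HFF culture with HCMV Towne strain; cytotoxicity by neutral red uptake.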

[9] = Cytotoxicity against HFF cells by visual cytotoxicity; type: cell-based; settings: human
Procedure, shortened: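 HFF cultures exposed to analogues. Cytotoxicity scored visually.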

Human betaherpesvirus 5 [10] = experiment: Inhibition of HCMV AD169 replication in HFF cells by CPE inhibition assay; type: functional, organism-based; settings: Human betaherpesvirus 5, AD169, HFF
Procedure, shortened: (§4)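 Cytopathic effect inhibition assay in HFF culture (HCMV AD169; HSV-1 and HSV-2). Cytotoxicity by neutral red uptake.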

[11] = Cytotoxicity against HFF cells by neutral red uptake assay; type: cell-based; settings: human
Procedure, shortened: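 Human foreskin fibroblast (HFF) cultures, as used for the HCMV assays, exposed to analogues. Cytotoxicity read by neutral red uptake.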

Human alphaherpesvirus 1 [12] = experiment: Inhibition of HSV1 replication in BSC1 cells by ELISA; type: functional, organism-based; settings: Human alphaherpesvirus 1, BSC-1
Procedure, shortened: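 HSV-1 in BSC-1 cells, read by ELISA; cytotoxicity determined in KB cells.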

Human alphaherpesvirus 1 [13] = experiment: Inhibition of HSV1 in HFF cells by CPE assay; type: functional, organism-based; settings: Human alphaherpesvirus 1, HFF; procedure, shortened: as §4
Human alphaherpesvirus 2 = experiment: Inhibition of HSV2 in HFF cells by CPE assay; type: functional, organism-based; settings: Human alphaherpesvirus 2, HFF; procedure, shortened: as §4
[14] = Inhibition of HSV2 in Vero cells by plaque reduction assay; type: cell-based; settings: Chlorocebus sabaeus
Procedure, shortened: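 Plaque reduction assay in Vero cells with HSV-1 or HSV-2.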

Human alphaherpesvirus 1 [15] = experiment: Inhibition of HSV1 in Vero cells by plaque reduction assay; settings: Human alphaherpesvirus 1, Vero
Human gammaherpesvirus 4 [16] = experiment: Inhibition of EBV replication in Daudi cells by DNA hybridization assay; type: functional, organism-based; settings: human gammaherpesvirus 4, Daudi; procedure, shortened: as §1
[17] = test system: Human immunodeficiency virus 1; experiment: Inhibition of HIV1 LAI replication in MT4 by CPE assay; type: functional, organism-based; settings: Human immunodeficiency virus 1, LAI; procedure, shortened: as §2
[18] = Cytotoxicity against MT4 cells; type: cell-based; settings: human; procedure, shortened: as §3
Murid betaherpesvirus 1 = experiment: Inhibition of MCMV replication in MFF cells by plaque reduction assay; type: functional, organism-based; settings: Murid betaherpesvirus 1, MFF
Procedure, shortened: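 MCMV in MEF cells by plaque reduction.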

[19] = Cytotoxicity against MFF cells; type: cell-based; settings: mouse

| Structure (SMILES) | EC50 (Human gammaherpesvirus 4 [1]) | CC50 [2] | EC50 (Human gammaherpesvirus 4 [3]) | CC50 (CCRF-CEM) | EC50 (Human alphaherpesvirus 3) | EC50 [4] | CC50 [5] | EC50 (Hepatitis B virus) | CC50 [6] | CC50 [7] | EC50 (Human betaherpesvirus 5 [8]) | CC50 [9] | EC50 (Human betaherpesvirus 5 [10]) | CC50 [11] | EC50 (Human alphaherpesvirus 1 [12]) | EC50 (Human alphaherpesvirus 1 [13]) | EC50 (Human alphaherpesvirus 2) | EC50 [14] | EC50 (Human alphaherpesvirus 1 [15]) | EC50 (Human gammaherpesvirus 4 [16]) | other results |
| --- | --- | --- | --- | --- | --- | --- | --- | --- | --- | --- | --- | --- | --- | --- | --- | --- | --- | --- | --- | --- | --- |
| Nc1nc2c(ncn2/C=C2\CC2(F)CO)c(=O)[nH]1 (stereo unspecified) | < 0.32 µM | > 199 µM | > 20 µM | > 100 µM | > 79.6 µM | > 100 µM | > 100 µM | > 20 µM | > 100 µM | > 400 µM | > 100 µM | > 100 µM | > 79.6 µM | > 398 µM | 90 µM | > 80 µM | > 80 µM | > 50 µM | > 50 µM |  |  |
| Nc1ccn(/C=C2/CC2(F)CO)c(=O)n1 (stereo unspecified) | < 0.38 µM | > 237 µM | > 20 µM | > 100 µM | 0.62 µM | > 100 µM | > 100 µM | > 20 µM | > 100 µM | > 400 µM | > 100 µM | > 100 µM | > 474 µM | > 474 µM | > 100 µM | > 80 µM | > 80 µM | > 50 µM | > 50 µM | 28.4 µM |  |
| Nc1ccn(/C=C2\CC2(F)CO)c(=O)n1 (stereo unspecified) | 0.76 µM | > 237 µM | > 20 µM | > 100 µM | 14.7 µM | > 100 µM | > 100 µM | > 20 µM | > 100 µM | > 400 µM | > 100 µM | > 100 µM | > 474 µM | > 474 µM | > 100 µM | > 80 µM | > 80 µM | > 50 µM | > 50 µM | 94.8 µM |  |
| Nc1ncnc2c1ncn2/C=C1/CC1(F)CO (stereo unspecified) | 1.45 µM | > 213 µM | 13.8 µM | > 100 µM | 14 µM | 12 µM | > 100 µM | > 20 µM | > 100 µM | > 400 µM | 3.6 µM | > 100 µM | 6 µM | > 425 µM | > 100 µM | > 80 µM | > 80 µM | > 50 µM | > 50 µM |  | EC50 [17]: 22 µM; CC50 [18]: > 100 µM; EC50 (Murid betaherpesvirus 1): 69.3 µM; CC50 [19]: > 425 µM |
| Nc1ncnc2c1ncn2/C=C1\CC1(F)CO (stereo unspecified) |  | > 209 µM |  | > 100 µM | > 83.4 µM | 2.3 µM | > 100 µM | 15 µM | > 100 µM | > 400 µM | 20 µM | > 100 µM | > 16.7 µM | > 417 µM | 30 µM | > 80 µM | > 80 µM | > 50 µM | > 50 µM |  | EC50 [17]: 7.6 µM; CC50 [18]: > 100 µM |
| Cc1cn(/C=C2/CC2(F)CO)c(=O)[nH]c1=O (stereo unspecified) | 51.7 µM | > 221 µM | 2.5 µM | > 100 µM | 0.62 µM | > 100 µM | > 100 µM | > 20 µM | > 100 µM | > 400 µM | > 100 µM | > 100 µM | > 442 µM | > 442 µM | 2.5 µM | > 80 µM | > 80 µM | > 50 µM | > 50 µM | 4.4 µM |  |

— ChEMBL document CHEMBL1149318, “(Z)- and (E)-[2-Fluoro-2-(hydroxymethyl)cyclopropylidene]methylpurines and -pyrimidines, a new class of methylenecyclopropane analogues of nucleosides: synthesis and antiviral activity” (J Med Chem, 2004)
